Data reported in ChEMBL document CHEMBL1157173, “Isocoumarin-based inhibitors of pancreatic cholesterol esterase” (Bioorg Med Chem, 2008).
pKi: −log10 of the molar value.

Assay: Binding affinity to pig pancreatic cholesterol esterase
Design: species or system Sus scrofa
In short: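 Porcine enzyme assayed in 0.1 M Hepes, pH 7, with 6 mM taurocholate and 1 mM p-nitrophenylbutyrate substrate; hydrolysis followed at 405 nm. Inhibition constants derived from double reciprocal and Dixon plots, and for high-affinity inhibitors from Straus-Goldstein plots.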

Compound | pKi
Nc1ccc2cc(OCCBr)oc(=O)c2c1 | < 4.00
O=c1oc(OCCCBr)c(Cl)c2ccc([N+](=O)[O-])cc12 | 5.80
O=c1oc(OCC2CCCCC2)cc2ccc([N+](=O)[O-])cc12 | 4.27
O=C(c1c(OCCC2CCCCC2)oc(=O)c2ccccc12)C(F)(F)F | 4.14
O=c1oc(OCCCCCC2CCCCC2)c(Cl)c2ccccc12 | 4.21
CCCOc1oc(=O)c2ccccc2c1C(=O)C(F)(F)F | < 4.60
O=c1oc(OCC2CCCCC2)c(Cl)c2ccccc12 | 5.74
O=C(c1c(OCC2CCCCC2)oc(=O)c2ccccc12)C(F)(F)F | < 4.00
O=c1oc(OCCBr)cc2ccc([N+](=O)[O-])cc12 | 4.30
CCCOc1oc(=O)c2ccccc2c1Cl | 5.44
O=c1oc(OCCCBr)cc2ccc([N+](=O)[O-])cc12 | 4.48
COc1oc(=O)c2cc([N+](=O)[O-])ccc2c1Cl | 4.72
O=c1oc(OCCC2CCCCC2)cc2ccc([N+](=O)[O-])cc12 | < 4.00
COc1oc(=O)c2cc(NC(=O)c3ccccc3)ccc2c1Cl | < 3.60
CCCCOc1oc(=O)c2ccccc2c1Cl | 5.19
O=c1oc(OCC2CCCCC2)c(Cl)c2ccc([N+](=O)[O-])cc12 | 5.24
Nc1ccc2c(Cl)c(OCCBr)oc(=O)c2c1 | 4.59
COc1oc(=O)c2cc(NC(=O)C3CCCCC3)ccc2c1Cl | < 4.60
COc1oc(=O)c2cc(N)ccc2c1Cl | 4.77

Compounds with a higher pKi, results first:

pKi | Compound
5.92 | O=c1oc(OCCC2CCCCC2)c(Cl)c2ccccc12
5.92 | O=c1oc(OC2CCCCC2)c(Cl)c2ccccc12
6.02 | O=c1oc(OC2CCCC2)c(Cl)c2ccccc12
6.15 | O=c1oc(OCCC2CCCCC2)c(Cl)c2ccc([N+](=O)[O-])cc12
6.44 | O=c1oc(OCC2CCCC2)c(Cl)c2ccccc12
6.59 | O=c1oc(OCCC2CCCC2)c(Cl)c2ccccc12
6.59 | O=c1oc(OCCBr)c(Cl)c2ccc([N+](=O)[O-])cc12
6.72 | O=c1oc(OC2CCC(C3CCCCC3)CC2)c(Cl)c2ccccc12 (stereo not given)
6.74 | O=c1oc(OCCCC2CCCCC2)c(Cl)c2ccccc12
7.72 | O=c1oc(OCCCC2CCCC2)c(Cl)c2ccccc12
7.96 | O=c1oc(OCCCCC2CCCCC2)c(Cl)c2ccccc12
